# Rows were chosen to be rich in hits. Some 2.6% of all compounds tested hit in one or more screens of this group.
# Platelet DG rel = modulates dense granule release in human platelets. human platelet-rich plasma, SFLLRN dense granule ATP release, luminescence. inhibition, %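 (compounds screened at 7.5 µM in platelet-rich plasma)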. 300,000 compounds, 0.22% hits. AID 1663;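 active = mean replicate score, as percent of positive control, at or above 50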
# SENP8 block-1 = inhibitors of human SENP8 protease; recombinant SENP8, Nedd8 substrate fluorescence; 360,000 compounds, 0.64% hits; inhibition, % at 20 µM; in the data active = inhibition mostly above about 40%, no sharp cut-off; inactive = mostly below about 27%
# SENP6 block = blocks the human protease SENP6 | Q9GZR1 | 330,000 compounds, 1.8% hits | inhibition, % at 10 µM | Recombinant SENP6 catalytic domain, aminoluciferin luminescence;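 active = inhibition above about 50% at the single tested dose, limit read from the data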;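 note: plate controls were DMSO wells with enzyme for no effect and DMSO wells lacking enzyme for full effect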
# SENP7 block = blocks the human protease SENP7; Q9BQF6; recombinant SENP7, Z-RLRGG-aminoluciferin luminescence, 40 min; inhibition, % at 5 µM; 330,000 compounds, 1.5% hits; AID 434973;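 active = inhibition above about 50% at the single test dose, limit read from the data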;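 note: plate controls were DMSO with enzyme for no effect and no enzyme buffer wells for full effect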
# SENP8 block-2 = SENP8 protease inhibition; AID 2540; Q96LD8; inhibition, % at 10 µM; 330,000 compounds, 1.2% hits; purified SENP8, Z-RLRGG-aminoluciferin cleavage, luminescence; in the data active = inhibition above about 50%
# SENP1 FRET inh = SENP1 (human) catalytic domain inhibition; Q9P0U3; recombinant SENP1 catalytic domain, CyPet-SUMO1-YPet FRET cleavage; inhibition, % at 10 µM; 360,000 compounds, 0.21% hits;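 active = inhibition at least 30% at 10 µM, raw YFP signal under a set limit, fluorescence ratio 0.5 to 1.5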;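 note: 0% = enzyme with DMSO and 100% = no enzyme wells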
# Target sequence (Q9P0U3 419-644 limits assumed): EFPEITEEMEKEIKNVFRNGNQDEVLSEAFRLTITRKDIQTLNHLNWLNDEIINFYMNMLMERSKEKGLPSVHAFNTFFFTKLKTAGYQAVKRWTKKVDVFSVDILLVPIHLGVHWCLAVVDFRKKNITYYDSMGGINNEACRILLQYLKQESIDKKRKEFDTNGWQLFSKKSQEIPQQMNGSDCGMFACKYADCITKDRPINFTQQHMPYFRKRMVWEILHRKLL
#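 Test system: hSENP1 catalytic domain, recombinant; Amount: 20 pM final SENP1 enzyme; Medium: Tris pH 8 buffer plus EDTA, NaCl, BME, BSA, NP40, catalase; Schedule: 50 min enzyme reaction, room temperature, light-protected; Technique: FRET fluorescence in CFP and YFP emission channels; Controls: no-enzyme wells low, DMSO-plus-enzyme wells high control.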
# SENP8 confirm = human SENP8 inhibition, confirmed; shares compounds with SENP7 block; Recombinant SENP8, Z-RLRGG-aminoluciferin luminescence, 60 min; inhibition, % at 12.5 µM; 6,200 compounds, 40% hits; AID 488912;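 active = mean inhibition across replicates above about 50%, limit read from the data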
# SENP6 conf = human SENP6 inhibition, confirmed; shares compounds with SENP7 block; recombinant SENP6, Z-RLRGG-aminoluciferin luminescence; inhibition, % at 12.5 µM; 6,200 compounds, 58% hits; AID 488915
# SENP7 confirm = confirmation of human SENP7 protease inhibitors. shares compounds with SENP7 block. 6,200 compounds, 69% hits. inhibition, % at 12.5 µM. recombinant SENP7, Z-RLRGG-aminoluciferin luminescence, 40 min
# Casp3 SENP sel = caspase-3 inhibition (SENP selectivity assay); shares compounds with SENP7 block; purified caspase-3, Z-DEVD-aminoluciferin luminescence, 60 min; 6,200 compounds, 60% hits; inhibition, % at 12.5 µM;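 active = mean inhibition above about 50%, limit read from the data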;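 note: plate controls were enzyme with DMSO for no effect and wells without caspase-3 for full effect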
# Target sequence (P42574 28-227 limits assumed): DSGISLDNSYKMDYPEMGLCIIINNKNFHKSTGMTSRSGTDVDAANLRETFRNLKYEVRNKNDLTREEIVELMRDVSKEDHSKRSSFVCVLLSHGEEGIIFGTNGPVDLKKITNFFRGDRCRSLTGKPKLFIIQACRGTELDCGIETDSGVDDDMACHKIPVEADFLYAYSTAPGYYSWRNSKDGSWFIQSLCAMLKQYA
# SENP luc ctr = counter-screen for SENP inhibitors: luminescence interference; shares compounds with SENP7 block; Pre-incubated SENP8/Z-RLRGG-aminoluciferin, luciferase luminescence interference; inhibition, % at 12.5 µM; 6,200 compounds, 39% hits; AID 488919;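 active = mean inhibition above about 50% when retested at one dose, limit read from the data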;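 note: plate controls were DMSO wells with completed reaction for no effect and substrate without enzyme for full effect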
# * = called active by the depositor; ? = inconclusive; / = no result given.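 Rule for the calls, unless noted: active = mean inhibition above about 50% in the one-dose retest (limit read from the data); inactive = the rest.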
SMILES,Platelet DG rel,SENP8 block-1,SENP6 block,SENP7 block,SENP8 block-2,SENP1 FRET inh,SENP8 confirm,SENP6 conf,SENP7 confirm,Casp3 SENP sel,SENP luc ctr
COC/C=C/C1=CC2=CC(=O)C(C)(OC(=O)c3cnc4ccccc4n3)C(=O)C2=CN1c1ccccc1 (stereo not given),1,/,3,1,64*,/,12,11,6,4,0
O=c1oc(-c2ccco2)nc2sc3c(c12)CCCC3,-4,-173,72*,-10,42,-91,66*,54*,52*,27,29
CCN(CC(=O)Nc1ccc(NC(C)=O)cc1)C(=O)Cc1c(Cl)cccc1Cl,3,5,11,0,-3,0,/,/,/,/,/
Nc1nc(Nc2ccccc2F)sc1C(=O)c1ccccc1,9,-21,72*,35,59*,-5,74*,69*,86*,44,76*
COC(=O)c1ccc(NC(=O)Nc2ccccc2C)cc1,29,-1,91*,92*,83*,3,89*,89*,99*,89*,48
Cc1cc(Cl)ccc1NC(=S)Nc1cccnc1,1,27,-14,3,2,1,/,/,/,/,/
Cc1nc2ccccc2n1CC(=O)NC(C)C1CC2CCC1C2 (stereo not given),0,-4,-10,6,-4,-8,/,/,/,/,/
Cc1ccc(C(=O)NN2C(=O)C3C4C=CC(C4)[C@@H]3C2=O)cc1 (stereo not given in full),8,19,1,9,2,0,/,/,/,/,/
CN1C(=O)C(CC(=O)O)S/C1=N\N=C\c1ccc(O)cc1O (stereo not given),9,-42,61*,41,28,-3,34,33,74*,80*,40
O=C(NCc1ccccc1)c1ccc2ccccc2n1,3,-6,-11,4,-3,-3,/,/,/,/,/
Cc1ccc(Cc2c(-c3ccco3)nc3c4ccccc4ccn23)cc1,/,-367,/,/,/,-21,/,/,/,/,/
O=C(Nc1ccc(Cl)cc1)c1ccc2c(=O)n3c(nc2c1)CCCCC3,2,14,-11,4,-11,-1,/,/,/,/,/
Cc1ccc2c(c1)C(O)(c1c(C)[nH]c3ccccc13)C(=O)N2 (stereo not given),0,38,/,/,/,1,/,/,/,/,/
Cc1ccc(Cl)cc1Nc1nc(-c2sc(NC(=O)c3ccco3)nc2C)cs1,9,-136,-4,3,-4,-22,/,/,/,/,/
CCCCCc1ccc(-c2cn(Cc3ccc(C(=O)c4ccccc4)cc3)nn2)cc1,-2,20,8,8,0,1,/,/,/,/,/
CC1(C)C2CCC1(CS(=O)(=O)N1CCCc3ccccc31)C(=O)C2 (stereo not given),-6,23,-22,-5,-10,1,/,/,/,/,/
COc1cccc(NC(=O)CN(C)C(=O)c2csc3c2CCCC3)c1,/,-2,-8,3,-8,-1,/,/,/,/,/
Cc1cc[n+](-c2[nH]c(=O)sc2/C=N/NC([S-])=Nc2ccccc2)cc1,5,33,-4,1,-5,25,/,/,/,/,/
O=C(Nc1ccccn1)c1cc2ccccc2o1,?,8,97*,98*,95*,1,52*,98*,101*,97*,96*
COc1cc([N+](=O)[O-])cc(/C=N/NC(=O)c2cncc(Br)c2)c1O,-2,19,89*,67*,64*,-35,81*,76*,96*,84*,52*
CCOC(=O)c1oc2cccc(O)c2c1C,5,-48,-13,63*,50*,1,2,59*,82*,59*,65*
Cc1c(NC(=O)COC(=O)c2ccc[nH]c2=O)c(=O)n(-c2ccccc2)n1C,-4,12,1,-3,-1,1,/,/,/,/,/
COc1ccccc1CC(NC(C)=O)C(=O)NC1CCN(C(=O)c2ccc([N+](=O)[O-])cc2)CC1 (stereo not given),9,-5,-3,2,-15,-1,/,/,/,/,/
